S1P1 ag-PAM: agonists and agonism potentiators of human S1P1 receptor; P21453; S1P1 CRE-bla cells, forskolin, beta-lactamase FRET, potentiator mode; S1P1 agonist co-added at EC20, 2 nM; 100% = saturating reference agonist, 0% = basal; activation, % at 9.5 µM; 0.57% of 56,000 active; AID 449;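 active = activation above a cutoff set at the mean activation of all tested compounds plus 3 SD, cut at about 54% in these data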;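 note: forskolin at 4 µM as EC80 and the EC20 agonist is SEW2871; 100% = SEW2871 at its EC100 plus forskolin at EC80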
D1 mod: allosteric modulators of human D1 dopamine receptor | P21728 | B-score at 10 µM | HEK293 D1, CRE-luciferase, dopamine EC30 potentiation; actives deviate in either direction | 5.9% of 58,000 active;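 active = luminescence count or its row- and column-corrected plate score outside the 99.7% band of the plate's sample wells, on either side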
S1P3 ag: agonists of human S1P3 receptor; activation, % at 4.5 µM; Q99500; S1P3 NFAT-BLA reporter cells, agonism, FRET ratio; relative to 1 µM S1P, basal subtracted; 0.1% of 60,000 active; AID 373;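 active = activation above the screen-wide mean plus 3 SD, cut at about 4.5% in these data, passing the limit was not always enough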
Target sequence (Q99500 whole entry, looked up): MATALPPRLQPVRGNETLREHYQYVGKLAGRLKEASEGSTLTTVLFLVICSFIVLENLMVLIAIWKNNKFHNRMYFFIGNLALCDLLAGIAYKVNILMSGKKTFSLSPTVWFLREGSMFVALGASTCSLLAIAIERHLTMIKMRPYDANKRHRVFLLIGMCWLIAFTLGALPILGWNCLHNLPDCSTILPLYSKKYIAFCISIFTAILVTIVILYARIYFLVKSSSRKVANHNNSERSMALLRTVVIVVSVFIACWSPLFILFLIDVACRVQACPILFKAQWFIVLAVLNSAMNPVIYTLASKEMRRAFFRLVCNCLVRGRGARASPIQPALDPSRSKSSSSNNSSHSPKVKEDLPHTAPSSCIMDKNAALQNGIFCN
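Assay system: CHO cells stably expressing human S1P3, Gα16 and NFAT-β-lactamase reporter. Timing: overnight plating, 4 h compound 37 °C, 2 h substrate RT. Signal: β-lactamase FRET emission ratio 460/535 nm. Measure: percent activation versus median 1 µM S1P response, basal-subtracted, per plate. Repeats: primary screen single test, confirmation screen in triplicate.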
M1 agonist: activates the M1 muscarinic receptor | AID 626 | 3% of 64,000 active | B-score at 10 µM | CHO-M1 cells, Fluo-4 calcium fluorescence, agonist mode; active compounds read high;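 active = fluorescence rise, raw or as B-score row- and column-corrected plate score, outside the 99.7% band of its plate's samples, either direction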
M1 antagonist: antagonists of rat M1 muscarinic receptor | 3.4% of 64,000 active | AID 628 | P08482 | CHO-M1 cells, Fluo-4 calcium, ACh EC80 antagonist mode; active compounds read low | B-score at 10 µM;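 active = calcium fluorescence response, raw or row-and-column corrected B-score, differing from the plate sample mean either way at a set confidence level, mostly lower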
Active calls of the source: *; / = not tested or not shown. Shown are actives, neighbours in structure and some others; about 11% of the full set was active somewhere.

SMILES	S1P1 ag-PAM	D1 mod	S1P3 ag	M1 agonist	M1 antagonist
COc1ccc(C2C3=C(CCCC3=O)Nc3nc(C(F)(F)F)nn32)c(OC)c1OC (centres undefined)	-21.7	0.798	0.2	-0.512	0.686
O=C(CN(Cc1ccc2c(c1)OCO2)C(=O)c1cnsn1)NC1CCCC1	-0.3	-0.497	-0.7	0.832	0.383
CCCCCn1c(CN2CCN(c3cc(Cl)ccc3C)CC2)nc2c1c(=O)[nH]c(=O)n2C	-26.9	1.6	-0.5	0.4	0.615
Cn1c(=O)c2c3c(sc2n2c(SCC(=O)c4ccccc4)nnc12)COC(C)(C)C3	2.5	/	-3.8	-0.78	-2.89*
CCCN1C2CCCC1CC(NC(=O)NC1CCCCC1)C2 (centres undefined)	8.7	-0.241	-0.5	-0.13	-0.41
O=C1C2C3C=CC(CO)(O3)C2C(=O)N1c1ccccc1-c1ccccc1 (centres undefined)	153.8*	0.0333	-1.2	-0.0217	1.05
COc1cccc(NC(=O)NCCCN2CCN(c3ccc(F)cc3)CC2)c1	4.7	-5.09*	-0.9	0.357	-0.15
Nc1nc(Nc2ccccc2)nc2ccccc12	-11.4	-5.55*	0.2	0.0835	-0.806
COCCn1c(-c2cc(OC)c(OC)c(OC)c2)nc2oc3ccccc3c(=O)c2c1=O	-34.5	0.734	-0.4	-0.0177	-0.0844
CCn1c(=O)cc(SCC(=O)NCCCN2CCN(c3ccc(F)cc3)CC2)c2ccccc21	/	-3.66*	/	-0.143	-1.96
CCCCn1c(SCc2cccnc2)nc2c1c(=O)n(C)c(=O)n2C	10.3	1.71	1.4	0.744	-0.145
c1ccc2c(c1)OCC(c1nn3c(Cn4nnc5ccccc54)nnc3s1)O2 (centres undefined)	/	0.319	-0.9	-3.24*	-0.246
CN(C)CCNc1ncnc2c1cnn2-c1ccc(Cl)cc1	-13.3	-4.72*	-0.1	0.24	-1.01
c1ccc2c(c1)CCN(c1ncnc3nc[nH]c13)C2	-4.6	-1.21	-0.1	-1.38	-0.00161
O=C(CSc1ncnc2c1oc1ccccc12)NCc1ccc(F)cc1	-20.6	0.333	-0.9	0.432	-0.392
CC1CCN(c2oc(-c3ccccc3Cl)nc2C#N)CC1	6.0	/	-0.4	-0.513	-0.233
Cc1cc(C)c2nc(Nc3nc(C)cc(=O)[nH]3)nc(C)c2c1	-228.3	-3.64*	0.7	0.358	-1.95
O=C(/C=C/Nc1ccc(F)cc1)c1ccco1	13.0	-7.31*	0.0	2.13	0.52
CC(C)COc1ccc(-c2nnc(-c3ccco3)o2)cc1	46.9	-5.55*	-0.6	/	/
Cc1ccc(-c2nc(-c3ccccn3)no2)cc1	/	-7.59*	-0.9	0.363	-0.591
Cc1c(NC(=O)C2(C)CCCCC2)c(=O)n(-c2ccccc2)n1C	-16.8	/	-0.8	-0.467	-0.331
O=S(=O)(CC(CN1CCCC1)N1CCCC1)c1ccc2ccccc2c1 (centres undefined)	47.7	-2.12	-1.7	0.166	1.08
O=C(Nc1ncc(Br)s1)C(Cc1ccccc1)n1cccc1 (centres undefined)	98.8*	-0.245	-0.6	-0.132	0.0492
CN(Cc1ccccc1)S(=O)(=O)c1ccc2c(c1)OCCO2	/	-0.146	-0.8	0.0631	-0.473
COc1ccc(NC(=O)CSc2nnc(-c3ccc(C)cc3)n2N)cc1	/	0.487	/	-0.0209	0.0112
SMILES	S1P1 ag-PAM	D1 mod	S1P3 ag	M1 agonist	M1 antagonist
Fc1cccc2sc(Nc3nnc(-c4ccco4)o3)nc12	-7.8	-2.65*	-0.4	0.293	-0.476
c1ccc(-c2noc(-c3ccc4ccccc4c3)n2)cc1	12.6	-6.96*	-1.4	-0.0735	0.32
Oc1ccc(Nc2nc(N3CCCC3)c3ccccc3n2)cc1	-61.0	-2.54	0.0	0.0846	0.0907
COc1ccc2[nH]cc(CCN=C3SCC(=O)N3C)c2c1	-5.5	-0.2	0.6	0.0401	0.368
COc1ccc(-c2noc(-c3cccc(Cl)c3)n2)cc1OC	/	-1.44	/	-1.56	0.772
COc1ccc(NC(=O)CC2SC(=NCc3ccccc3OC)NC2=O)cc1 (centres undefined)	0.3	-3.99*	-0.2	0.0413	-1.13
O=C(Cn1cccc1C(=O)c1ccccc1)NCc1ccco1	-7.3	-3.54*	-0.2	-0.114	-0.909
Cn1c(N2CCN(C(=O)NCc3ccccc3)CC2)nc2ccccc21	3.2	-0.689	0.3	0.94	-0.441
CC(=O)Oc1ccccc1C(=O)Oc1ccc(/C=N/n2cnnc2)cc1	43.9	-3.3*	-0.2	-1.04	0.208
Cc1nnc(NC(=O)CCC(=O)NCc2ccco2)s1	-6.0	0.0607	-1.2	-0.29	1.22
c1ccc(C(Cc2nc(-c3cccnc3)no2)c2ccccc2)cc1	85.4*	/	20.3*	-0.532	-0.685
Cn1c(=O)c2cc(S(=O)(=O)NC(Cc3ccccc3)C(=O)NCc3ccco3)ccc2n(C)c1=O (centres undefined)	-14.5	0.0412	-1.4	0.978	-0.3
Cc1cc(C)c(S(=O)(=O)n2nc(C)c(Br)c2C)c(C)c1	/	0.402	-0.7	-0.197	0.526
COc1cccc(-n2c(SCC(=O)OC(C)C)nnc2-c2cccnc2)c1	-6.8	-0.0422	-0.3	0.759	2.65*
CN1CCN(CC(=O)Nc2nc(-c3ccccc3)cs2)CC1	-7.5	/	-1.1	-0.3	-2.43
Clc1ccc(CSc2nnc(-c3ccncc3)o2)c(Cl)c1	76.0*	0.0278	0.8	0.0716	0.00376
Clc1cccc(-c2nc(-c3ccccn3)no2)c1	/	-6.91*	/	-1.49	0.566
O=C(Cn1ccc2ccccc2c1=O)NCCC(=O)NC1CCN(Cc2ccccc2)CC1	4.4	-0.165	0.6	-0.0322	-0.467
CC(=O)C1=C(O)C(=O)N(Cc2ccco2)C1c1ccc(F)cc1 (centres undefined)	0.7	-2.76*	1.0	-0.143	-0.115
CCOC(=O)Nc1ccc2c(c1)N(C(=O)OC)c1ccccc1CC2	-5.2	-0.806	0.8	-1.04	0.118
c1ccc(-c2nnc(N3CCOCC3)nc2-c2ccccc2)cc1	8.1	3.05	31.2*	0.488	-0.974
CCN1CCN(c2ccc(NC(=O)Cc3ccccc3)cc2)CC1	-16.9	-4.71*	-1.6	0.669	-0.299
CCCOC1(NC(=O)c2ccccc2)C(C)=CC(=O)C=C1C	-9.8	-3.16*	-0.7	0.0872	0.627
COc1ccc(N2C(=O)C3CCCN3C2c2ccccc2)cc1 (centres undefined)	-12.9	-0.545	-0.3	0.895	0.9
CN(C)c1ccc(NC(=S)c2ccccn2)cc1	-14.9	-6.2*	0.0	0.861	-0.32
Cc1ccc(-n2c(-c3ccncc3)nnc2-c2cccs2)cc1	17.1	7.02*	-1.2	0.966	0.915
COC(=O)CSc1nnc(CNC(=O)Cc2ccccc2)n1-c1ccccc1OC	14.0	-0.0724	-0.1	0.257	-0.0616
CCOC(=O)c1cn2c3c(c(F)c(F)c(F)c3c1=O)SC(N1CCCC1)=N2	-0.9	-0.0949	-1.1	-0.314	-0.331
c1nc(NCCN2CCOCC2)c2sc3nc(N4CCOCC4)c4c(c3c2n1)CCC4	/	6.85*	/	1.75	-1.46

From PubChem
